# Most compounds without a hit are left out; they make up all but 3.6% or so of the library.
# PAFAH2 FP inh – PAFAH2 (human) inhibition; Q99487; recombinant PAFAH2, FP-rhodamine activity probe, fluorescence polarization; inhibition, % at 3.39 µM; hit rate 0.99% among 340,000; AID 492956;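 active = inhibition above the mean over all tested compounds plus 3 SD, cut at about 30% in these data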;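 also: inhibitors block probe labeling of enzyme so polarization drops; 0% = enzyme with DMSO and 100% = wells lacking PAFAH2 protein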
# PAFAH1B2 inh – PAFAH1B2 (human) inhibition; inhibition, % at 3.39 µM; hit rate 1.2% among 340,000; recombinant PAFAH1B2, FP-rhodamine activity probe, fluorescence polarization; P68402;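 active = inhibition above the mean of all tested compounds plus 3 SD, cut at about 24% in these data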;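 also: 0% = enzyme with DMSO and 100% = wells lacking PAFAH1B2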
# pPAFAH FP inh – inhibitors of human plasma PAF acetylhydrolase (pPAFAH). inhibition, % at 3.39 µM. hit rate 1.5% among 330,000. recombinant pPAFAH, FP-rhodamine probe fluorescence polarization;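 active = inhibition above the mean inhibition across the screen plus 3 SD, cut at about 25% in these data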;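 also: inhibitors block binding of the rhodamine activity-based probe so polarization drops; 0% = enzyme with DMSO and 100% = wells lacking pPAFAH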
# Target sequence (Q13093 whole entry, looked up): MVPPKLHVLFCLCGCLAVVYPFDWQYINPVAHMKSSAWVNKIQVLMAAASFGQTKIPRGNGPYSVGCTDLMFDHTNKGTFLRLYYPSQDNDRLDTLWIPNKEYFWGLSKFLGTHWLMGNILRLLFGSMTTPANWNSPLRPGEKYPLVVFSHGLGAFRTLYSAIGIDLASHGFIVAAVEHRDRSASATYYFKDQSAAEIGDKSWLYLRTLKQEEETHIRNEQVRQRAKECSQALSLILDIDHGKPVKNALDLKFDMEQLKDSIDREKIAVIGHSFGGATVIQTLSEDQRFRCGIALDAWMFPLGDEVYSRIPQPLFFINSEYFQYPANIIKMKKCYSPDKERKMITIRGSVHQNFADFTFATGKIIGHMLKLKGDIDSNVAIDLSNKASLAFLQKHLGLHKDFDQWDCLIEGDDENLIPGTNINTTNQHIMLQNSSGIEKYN
# VIM-2 inhibitor – inhibitors of Pseudomonas aeruginosa VIM-2 metallo-beta-lactamase | inhibition, % at 5.6 µM | AID 1527 | hit rate 0.89% among 290,000 | purified VIM-2, nitrocefin hydrolysis, epi-absorbance fluorescence;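 active = inhibition above the mean of all tested compounds plus 3 SD, cutoff set per screening run, cut at about 7.5% in these data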;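 also: red hydrolysis product quenches plate fluorescence so inhibitors raise well fluorescence; 0% = enzyme with DMSO and 100% = DMSO without enzyme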
# PAFAH1B3 inh – blocks human PAF acetylhydrolase 1B catalytic subunit 3 | inhibition, % at 3.39 µM | Q15102 | hit rate 0.28% among 340,000 | recombinant PAFAH1B3, FP-rhodamine probe, fluorescence polarization;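 active = inhibition above the screen-wide average of all tested compounds plus 3 SD, cut at about 25% in these data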;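 also: 0% = enzyme with DMSO only and 100% = wells lacking PAFAH1B3 protein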
# Target sequence (Q15102 whole entry, looked up): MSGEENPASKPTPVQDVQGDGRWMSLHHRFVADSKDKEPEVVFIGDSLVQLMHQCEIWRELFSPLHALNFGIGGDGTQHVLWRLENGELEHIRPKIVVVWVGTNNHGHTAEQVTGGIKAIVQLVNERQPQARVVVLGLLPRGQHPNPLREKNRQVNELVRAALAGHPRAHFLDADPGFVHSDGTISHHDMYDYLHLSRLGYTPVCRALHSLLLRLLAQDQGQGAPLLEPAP
# IMP-1 inhibitor – inhibitors of Pseudomonas aeruginosa IMP-1 metallo-beta-lactamase | purified IMP-1, nitrocefin hydrolysis, epi-absorbance fluorescence | inhibition, % at 5.6 µM | hit rate 0.45% among 290,000 | AID 1556;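 active = inhibition above the mean plus 3 SD of all compounds in the same screening run, cut at about 4.5% in these data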;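 also: 0% = IMP-1 with DMSO and 100% = DMSO wells lacking enzyme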
#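 assay system = purified recombinant IMP-1 metallo-beta-lactamase enzyme | schedule = 15 min preincubation plus 25 min reaction at 25 °C | signal = Epi-absorbance fluorescence, 480 nm excitation, 530 nm emission | read-out basis = percent inhibition from optical density relative to buffer-blank wells | controls = IMP-1 with DMSO as 0%, enzyme-free DMSO as 100%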
# Starred values were filed as active, the others as inactive; nt = no result shown.
SMILES,PAFAH2 FP inh,PAFAH1B2 inh,pPAFAH FP inh,VIM-2 inhibitor,PAFAH1B3 inh,IMP-1 inhibitor
O=C1N=C(N2CCCCC2)S/C1=C\c1ccc(Br)cc1,4.3,1.9,-0.9,3.2,4.1,4.7*
CCCNc1cc(C)c(C#N)c2nc3ccccc3n12,4.7,2.2,-3.9,3.9,3.7,-3.3
Clc1ccc2c(N/N=C/c3cccnc3)ccnc2c1,1.4,2.2,3.1,11.5*,13.6,0.8
COc1ccccc1Nc1nc(-c2ccc3c(c2)NC(=O)CO3)cs1,-1.5,0.5,20.6,-2.6,19.8,-2.0
CC1CCN(S(=O)(=O)c2ccc3c(c2)oc(=O)n3C)CC1,-5.6,25.4*,0.2,0.0,5.8,0.3
COc1ccccc1N(Cc1ccccc1)S(=O)(=O)c1cccc(C(=O)O)c1,-2.5,7.1,34.0*,-1.6,8.1,-3.6
N#Cc1c(SCC(=O)Nc2cccc(F)c2)sc2c(O)cc(=O)[nH]c12,14.8,8.1,29.7*,-2.7,18.1,-2.2
Cn1c(=O)[nH]c(N)c(Br)c1=O,-2.7,1.9,nt,nt,5.3,nt
COc1ccc([N+](=O)[O-])cc1NCC(=O)Nc1cc(S(=O)(=O)N2CCCCC2)ccc1C,16.0,3.3,8.2,nt,2.7,nt
COc1ccc(C(=O)Nc2ccc(S(=O)(=O)N3CCCCC3)cc2)cc1OC,3.8,0.2,0.7,-0.8,1.3,-3.7
O=C(COC(=O)CCS(=O)(=O)c1ccc(Cl)cc1)NCCc1ccc(Cl)cc1Cl,-2.9,26.4*,3.0,-5.6,-4.8,-1.9
CCOc1cc(Br)cc(C(c2c(C(=O)O)[nH]c3ccccc23)c2c(C(=O)O)[nH]c3ccccc23)c1O,16.1,79.2*,17.6,-2.4,11.5,-2.9
CCN(CC)C(=O)COC(=O)c1ccc(C)c(NC(=O)c2ccco2)c1,3.0,10.3,4.2,2.2,6.2,-0.3
O=C(CCN1CCN(S(=O)(=O)c2ccc(Cl)cc2)CC1)Nc1ccc(F)cc1,-5.0,25.5*,-0.6,-2.0,8.7,-0.4
Cc1ccc(S(=O)(=O)n2ccc3c(OCCOCCSCC(NC(=O)OC(C)(C)C)C(=O)O)cccc32)cc1 (configuration not stated),0.8,81.1*,14.7,-1.9,1.6,-1.4
COc1ccccc1CN(C)C(=O)c1ccc(COc2ccccc2)cc1,-15.3,2.2,10.2,-4.1,2.5,-3.0
Cc1cc(C)cc(C(=O)OCC(=O)Nc2cccc(S(=O)(=O)NC3=NCCCCC3)c2)c1,12.2,2.0,6.6,1.8,-4.6,0.2
Cc1ccc(S(=O)(=O)c2nc(S(=O)(=O)c3ccc(C)cc3)c(N3CCN(CCO)CC3)s2)cc1,-0.4,2.9,25.6*,-1.3,3.0,-1.6
CC(=O)c1ccc(NC(=O)COC(=O)c2ccc(F)cc2F)cc1,28.5,3.5,19.3,-2.4,-10.7,-1.1
CCCCCCCCN1[C@@H](CC(=O)O)c2cc(C(F)(F)F)ccc2S1(=O)=O,6.9,27.3*,8.2,nt,9.6,nt
CC[C@]12c3[nH]c4ccc(Cl)cc4c3CCN1C(=O)[C@@H](CC(=O)NC/C=C(\C)CCC=C(C)C)C[C@@H]2C(=O)N1CCN(C(=O)c2ccco2)CC1,-4.2,1.9,15.7,nt,-0.9,nt
NC(=O)c1ccc(Cl)c2ccccc12,-0.6,3.5,-7.4,-0.9,-1.8,14.9*
O=C(Nc1ccc2c(c1)OCO2)c1ccc([N+](=O)[O-])cc1[N+](=O)[O-],-6.1,1.8,1.5,-1.8,2.0,-2.8
NCCNCCNCCN,-0.3,1.6,-4.8,-3.6,2.8,0.5
Cc1ccccc1NS(=O)(=O)c1ccc(NC(=O)c2nc3ncccn3n2)cc1,4.3,-3.5,29.1*,-9.0,20.3,-4.2
SMILES,PAFAH2 FP inh,PAFAH1B2 inh,pPAFAH FP inh,VIM-2 inhibitor,PAFAH1B3 inh,IMP-1 inhibitor
OCc1nc2ccccc2n1CCCOc1ccc(Br)cc1,-7.8,9.0,31.1*,0.7,4.2,-8.4
N#CC1=C(N)c2ccccc2CC12CCCCC2,4.3,34.8*,7.1,3.2,-5.0,-0.2
N#CC1(C#N)COC23CCCCC2C1(C#N)C(=N)O3 (configuration not stated),35.5*,17.8,9.1,-3.6,18.2,-1.6
COC(=O)c1sccc1NC(=O)CC1C(=O)NCCN1C(=O)Nc1ccc(OCc2ccccc2)cc1 (configuration not stated),0.6,61.2*,5.3,-1.1,4.1,-2.3
CCCn1c(SCC(=O)Nc2ccccc2OC)nnc1-c1ccco1,-4.7,7.0,-4.3,-1.6,1.3,-4.3
COc1ccccc1NS(=O)(=O)c1ccc(NC(=O)c2nc3ncccn3n2)cc1,-3.9,-2.5,nt,-3.0,5.4,-2.8
CN(C)/C=C/C(=O)/C=C/c1cn(-c2ncc(C(F)(F)F)cc2Cl)c2ccccc12,-1.8,-4.2,25.6*,-1.2,2.2,-1.8
COc1ccc(N(CC(=O)Nc2cc(C)ccc2C)S(=O)(=O)c2c(C)noc2C)cc1,9.8,4.9,7.8,-2.8,8.0,-1.9
Cc1ccc(-c2csc(N)n2)cc1,12.1,70.1*,nt,nt,2.8,nt
Cc1ccc(NC(=O)C2COc3ccccc3O2)cc1S(=O)(=O)N1CCCCC1 (configuration not stated),9.6,8.8,2.9,nt,-2.4,nt
O=C(COc1coc(CN2CCc3ccccc32)cc1=O)NCCc1ccccc1,1.5,28.0*,4.3,nt,5.1,nt
CCOc1ccc2c(c1)c1nc3ccccc3nc1n2C,-3.4,-0.1,nt,8.4*,12.2,0.0
Cc1nc([N+](=O)[O-])cn1CC(=O)c1ccc(OC(F)(F)F)cc1,-2.5,5.8,-0.4,2.7,-0.9,1.5
Cc1[nH]c2ccccc2c1C(=O)C(=O)NC1CC1,1.3,3.4,28.0*,-0.6,3.4,-0.2
O=c1c2ccccc2oc2ccc(C#CC3(O)CCCCC3)cc12,-6.1,-4.2,0.5,nt,1.3,nt
CC1(C)CC2CC(C)(CN2S(=O)(=O)c2ccc(F)cc2F)C1 (configuration not stated),0.7,14.8,-1.2,nt,0.6,nt
COc1ccc(N=C2S/C(=C\c3ccc(Cl)c([N+](=O)[O-])c3)C(=O)N2CCN(C)C)cc1,-4.2,3.1,6.8,5.9,5.8,-3.4
NC(=O)c1c(NC(=O)C2CC=CCC2C(=O)O)sc2c1CCCCC2 (configuration not stated),3.4,3.0,5.0,-1.2,4.5,5.7*
Cn1c(=O)c2c(nc(Oc3ccccc3Br)n2C)n(C)c1=O,6.6,3.4,nt,10.0*,7.5,-2.9
Oc1c(Br)cc(Br)cc1/C=N/NC(=S)N[C@H]1CC2C=CC1C2 (some centres not stated),56.9*,14.7,46.0*,-1.0,20.8,0.5
CC(C)Sc1oc(-c2ccco2)nc1S(=O)(=O)c1ccc(F)cc1,12.1,3.1,25.5*,3.3,0.5,0.6
COc1ccc(C(=O)NCCCCCCNC(=O)c2ccc(OC)cc2)cc1,-5.2,-1.4,-0.6,-2.8,8.4,-2.0

# Compound activity (PubChem BioAssay)
